Data published in ChEMBL document CHEMBL4118075, “Thiophene/thiazole-benzene replacement on guanidine derivatives targeting α2-Adrenoceptors” (Eur J Med Chem, 2017).
Calls of active or inactive are those of the source. The calls are words filed in the database; no cut-off is given here.

Tests used:
[1] = target: T1, Adrenergic receptor alpha-2 (Homo sapiens, UniProt P08913+P18825+P18089); experiment: Displacement of [3H]RX821002 from alpha2 adrenergic receptor in human brain prefrontal cortex membranes after 30 mins by microbeta liquid scintillation spectrometry; parameters: species or system Membrane
T1 sequence (P08913 whole entry): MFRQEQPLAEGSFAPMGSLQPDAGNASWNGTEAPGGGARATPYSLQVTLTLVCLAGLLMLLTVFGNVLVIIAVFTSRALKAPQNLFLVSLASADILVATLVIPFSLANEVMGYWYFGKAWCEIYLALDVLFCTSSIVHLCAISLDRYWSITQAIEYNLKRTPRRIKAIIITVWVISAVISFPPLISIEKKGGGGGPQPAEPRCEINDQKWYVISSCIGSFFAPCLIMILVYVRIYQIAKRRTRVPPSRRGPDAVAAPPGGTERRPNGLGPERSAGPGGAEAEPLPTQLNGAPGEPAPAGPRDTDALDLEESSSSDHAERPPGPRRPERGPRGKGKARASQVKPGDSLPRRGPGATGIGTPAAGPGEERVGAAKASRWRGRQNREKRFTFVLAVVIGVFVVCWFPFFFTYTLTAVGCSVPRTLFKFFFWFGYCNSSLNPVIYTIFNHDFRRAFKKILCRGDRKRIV
T1 sequence (P18825 whole entry): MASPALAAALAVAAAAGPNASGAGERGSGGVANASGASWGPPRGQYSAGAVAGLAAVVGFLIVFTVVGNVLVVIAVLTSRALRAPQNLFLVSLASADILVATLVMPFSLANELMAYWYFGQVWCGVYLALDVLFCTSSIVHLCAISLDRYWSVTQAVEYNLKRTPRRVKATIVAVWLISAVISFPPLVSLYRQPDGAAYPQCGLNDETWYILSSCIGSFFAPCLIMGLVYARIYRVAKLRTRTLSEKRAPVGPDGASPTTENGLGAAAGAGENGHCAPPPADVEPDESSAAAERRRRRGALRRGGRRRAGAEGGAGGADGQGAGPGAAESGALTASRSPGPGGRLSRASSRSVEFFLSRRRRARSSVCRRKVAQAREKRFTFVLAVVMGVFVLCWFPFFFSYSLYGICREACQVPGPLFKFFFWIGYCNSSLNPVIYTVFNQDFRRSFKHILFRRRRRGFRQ
T1 sequence (P18089 whole entry): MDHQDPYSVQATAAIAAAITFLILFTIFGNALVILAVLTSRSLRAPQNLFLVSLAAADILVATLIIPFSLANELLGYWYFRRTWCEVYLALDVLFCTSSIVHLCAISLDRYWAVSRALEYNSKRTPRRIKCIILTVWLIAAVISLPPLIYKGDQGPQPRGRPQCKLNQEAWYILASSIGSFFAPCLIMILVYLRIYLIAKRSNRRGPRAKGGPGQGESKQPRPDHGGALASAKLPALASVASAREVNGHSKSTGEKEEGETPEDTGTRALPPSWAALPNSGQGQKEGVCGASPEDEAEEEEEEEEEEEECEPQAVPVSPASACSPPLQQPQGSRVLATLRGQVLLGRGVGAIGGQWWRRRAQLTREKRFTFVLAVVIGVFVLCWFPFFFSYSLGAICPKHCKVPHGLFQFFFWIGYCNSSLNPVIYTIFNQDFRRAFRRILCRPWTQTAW
Outline: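 Competition binding on post-mortem human PFC P2 membranes in 50 mM Tris-HCl pH 7.5. [3H]RX821002 at 2 nM; competitor at 10 concentrations from 10⁻¹² to 10⁻³ M; 30 min at 25 °C. Vacuum filtration on GF/C, scintillation counting. Nonspecific binding defined with adrenaline 10⁻⁵ M. Ki from nonlinear regression with a one-site model.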

[2] = target: T1, Adrenergic receptor alpha-2; experiment: Activity at alpha2 adrenergic receptor in human brain prefrontal cortex membranes assessed as effect on UK14304-induced [35S]GTPgammaS binding by measuring UK14304 EC50 at 10^-5 M after 120 mins by microbeta liquid scintillation spectrometry (reference value: 0.4 +/- 0.01 uM); format: functional, Membrane
[3] = target: T2, Adrenergic receptor alpha-2 (Homo sapiens) (UniProt P08913+P18825+P18089); experiment: Activity at alpha2 adrenergic receptor in human brain prefrontal cortex membranes assessed as effect on UK14304-induced [35S]GTPgammaS binding at 10^-5 M after 120 mins by microbeta liquid scintillation spectrometry (reference value: 132 +/- 2%); format: functional; conditions: Membrane
[4] = target: T2, Adrenergic receptor alpha-2 (Homo sapiens); experiment: Agonist activity at alpha2 adrenergic receptor in human brain prefrontal cortex membranes assessed as stimulation of [35S]GTPgammaS binding at 10^-12 to 10^-3 M after 120 mins by microbeta liquid scintillation spectrometry; format: functional; conditions: Membrane
Outline: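 GTPγS exchange in human prefrontal cortex P2 membranes (20 µg/well) with 0.5 nM [35S]GTPγS, in EGTA/MgCl₂/100 mM NaCl/GDP/Tris pH 7.4 buffer. Ten concentrations from 10⁻¹² to 10⁻³ M; 30 °C for 120 min with shaking. Filtered on GF/C and scintillation counted; nonspecific binding with 10 µM GTPγS. EC50 and Emax expressed as % over basal binding.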

[5] = target: T2, Adrenergic receptor alpha-2 (Homo sapiens); experiment: Agonist activity at alpha2 adrenergic receptor in human brain prefrontal cortex membranes assessed as stimulation of [35S]GTPgammaS binding at 10^-5 M after 120 mins in presence of antagonist RX821002 by microbeta liquid scintillation spectrometry; format: functional; conditions: Membrane

SMILES: CCOC(=O)c1c(C)csc1NC(=N)N.Cl
- Ki [1]: 66530 nM

SMILES: COC(=O)c1ccsc1NC(=N)N.Cl
- Ki [1]: > 100000 nM

SMILES: Cl.N#Cc1c(NC(=N)N)sc2c1CCC2
- Ki [1]: 2215 nM

SMILES: COC(=O)c1sccc1NC(=N)N.Cl
- Ki [1]: > 100000 nM

SMILES: CCOC(=O)c1c(NC(=N)N)sc2c1CCC2.Cl
- Ki [1]: 30150 nM

SMILES: CCOC(=O)c1c(NC(=N)N)sc2c1CCCCC2.Cl
- Ki [1]: > 100000 nM

SMILES: Cl.N=C(N)Nc1cc2c(s1)CCCC2
- EC50 [2]: 0.8 µM
- Emax [3]: 111%
- Activity [4]: inactive
- Ki [1]: 31.3 nM

SMILES: Cl.N=C(N)Nc1cc2c(s1)CCCCC2
- EC50 [2]: 10.7 µM
- Emax [3]: 124%
- Activity [5]: inactive
- Activity [4]: Active
- Ki [1]: 156 nM

SMILES: Cl.N#Cc1c(NC(=N)N)sc2c1CCCC2
- EC50 [2]: 6.6 µM
- Emax [3]: 128%
- Activity [4]: inactive
- Ki [1]: 733 nM

SMILES: CCOC(=O)c1c(NC(=N)N)sc2c1CCCC2.Cl
- Ki [1]: 9086 nM

SMILES: Cl.N#Cc1c(NC(=N)N)sc2c1CCCCC2
- Ki [1]: 1198 nM

SMILES: Cl.N=C(N)Nc1cc2c(s1)CCC2
- EC50 [2]: 0.5 µM
- Emax [3]: 111%
- Activity [4]: inactive
- Ki [1]: 87.9 nM

SMILES: Cl.N=C(N)Nc1nc2c(s1)CCCC2
- EC50 [2]: 11.4 µM
- Emax [3]: 105%
- Activity [4]: inactive
- Ki [1]: 1205 nM

SMILES: Cl.N=C(N)Nc1nc2c(s1)CCC2
- EC50 [2]: 1.5 µM
- Emax [3]: 126%
- Activity [4]: inactive
- Ki [1]: 706 nM

SMILES: Cl.N=C(N)NCc1cccs1
- Ki [1]: 3928 nM

SMILES: Cl.N=C(N)NCCc1cccs1
- EC50 [2]: 1.7 µM
- Emax [3]: 117%
- Ki [1]: 751 nM

SMILES: Cl.N=C(N)Nc1ccsc1
- Ki [1]: 1968 nM
